Measurements collected from several papers.
Lines come from different studies, so protocols differ.
Target: Mitogen-activated protein kinase 10 (MAPK10, Homo sapiens, UniProt P53779)

The remaining activity of `COc1cc(Cl)c(C(=O)N[C@@H](CN[C@H]2CC[C@@H](N)CC2)Cc2ccc(C#N)cc2)cc1-c1ccc(CN[C@H](C)c2ccc(C)cc2)o1` is reported as 93% (enzyme activity, inhibitor; 1 µM).
`O=C(Nc1cccnn1)N1CCC(=Cc2cccc(Oc3ccc(C(F)(F)F)cn3)c2)CC1` gave a remaining binding of 100% (cell-free assay, competition with immobilised ligand; 1 µM).
For `CC(C)(C)c1nc2c(s1)c1nc(N)ncc1c1ccc(NS(=O)(=O)c3c(F)cccc3F)c(F)c12`, the remaining activity was 70% (enzyme activity, inhibitor, radiometric; 1 µM).
`CC(C)(O)[C@H]1CC[C@H](Nc2ccc3ncc(-c4cccc(C(F)(F)F)c4)n3n2)CC1` gave a remaining activity of 107% (enzyme activity, inhibitor; 1 µM).
For `CNC(=O)Nc1ccc2c(c1)CC[C@@]21OC(=O)N(CC(=O)N(Cc2ccc(F)cc2)[C@@H](C)C(F)(F)F)C1=O`, the remaining binding was 73% (cell-free assay, competition with immobilised ligand; 1 µM).
`COc1cc(-c2cc(-c3ccc(N4CCNCC4)cc3)cnc2C)cc(OC)c1OC` has an inhibition of 1% (enzyme activity, inhibitor; 0.1 µM).
The remaining signal of `O=C1NC(=O)c2cc(Nc3ccc(F)cc3)c(Nc3ccc(F)cc3)cc21` is reported as 97.3% (cell-free assay; 0.5 µM).
`Cc1ccc(C(=O)Nc2ccc(CN3CCN(C)CC3)c(C(F)(F)F)c2)cc1C#Cc1cnc2cccnn12` has a remaining activity of 85% (enzyme activity, inhibitor; 23.5 nM).
`c1ccc(N2CCN(Cc3nc4ccccc4[nH]3)CC2)nc1` gave a remaining binding of 100% (binding, competition with immobilised ligand; 1 µM).
`CC/C(=N\NC(=O)NCc1cccc(O)c1)c1ccc(O)c(C)c1O` gave an inhibition of -5% (enzyme activity, inhibitor; 0.1 µM).
`O=C(NC[C@@H]1[C@H]2CN(C(=O)OCc3cc(C(F)(F)F)cc(C(F)(F)F)c3)C[C@@H]12)c1ccc2[nH]nnc2c1` has a remaining binding of 90% (cell-free assay, competition with immobilised ligand; 1 µM).
`COc1cc2ncnc(Nc3ccc(Oc4ccccc4)c(C)c3C)c2cc1OC` has an inhibition of -1% (enzyme activity, inhibitor; 1 µM).
For `Cc1ccc(NC(=O)c2ccc(C)c(C(F)(F)F)c2)cc1C#Cc1nn(C2CCC(O)CC2)c2ncnc(N)c12` (stereo not drawn), the remaining signal was 40% (cell-free assay; 10 µM).
The ΔTm of `Nc1ncnc2c1ncn2[C@@H]1O[C@H](COP(=O)(O)OP(=O)(O)OP(=O)(O)O)[C@@H](O)[C@H]1O` is reported as ~4.6 °C (thermal stability, DSF; 2 µM).
For `COc1cc(Nc2cnc(C#N)c(O[C@H](C)CN(C)C)n2)ncc1-c1cnn(C)c1`, the remaining activity was 113% (enzyme activity, inhibitor, radiometric; 1 µM).
For `CCS(=O)(=O)c1cc2cc(C[C@@](O)(CC(C)(C)c3ccc(F)cc3C(N)=O)C(F)(F)F)[nH]c2cn1`, the remaining binding was 100% (cell-free assay, competition with immobilised ligand; 1 µM).
`CCOc1cc(-c2nncn2C)ccc1Nc1ncc2cc(C)nc(NCC(C)(C)C)c2n1` has an inhibition of 80% (enzyme activity, inhibitor, FRET; 1 µM).
`Oc1cccc(-c2nc(N3CCOCC3)c3oc4ncccc4c3n2)c1` has a remaining activity of 101% (enzyme activity, inhibitor; 10 µM).
`O=C1Nc2ccc(Cl)cc2C1=Cc1cc(Cl)c(O)c(Cl)c1` has a remaining signal of 98.8% (cell-free assay; 0.5 µM).
`Cc1sc(C(=O)NC2COC2)cc1-n1cc(NC(=O)Nc2c(F)cccc2Cl)cn1` gave a remaining activity of 10.5% (enzyme activity, inhibitor; 10 µM).
For `CN(C)CC#Cc1ccc(OCCCc2sc(N3CCc4cccc(C(=O)Nc5nc6ccccc6s5)c4C3)nc2C(=O)O)c(F)c1`, the remaining binding was 71% (cell-free assay, competition with immobilised ligand; 1 µM).
`FC(F)(F)Oc1cccc(-c2cnc3ccc(-c4ccncc4)nn23)c1` has an activity vs control of 81% (enzyme activity, inhibitor, radiometric; 5 µM).
The remaining binding of `CC(=O)N1CCC(c2ccc(C(=O)NC3=NCCN3)cc2C(F)(F)F)CC1` is reported as 100% (cell-free assay, competition with immobilised ligand; 1 µM).
`CNC(=O)c1cc(Oc2ccc(NC(=O)Nc3ccc(Cl)c(C(F)(F)F)c3)cc2)ccn1` has an inhibition of 66% (enzyme activity, inhibitor; 10 µM).
